The source made the active and inactive calls. No cut-off for these calls is given here.
Key:
Mus musculus [1] = test: Inhibition of FAAH in C57Bl/6J mouse brain assessed as increase of arachidonic acid level at 30 mg/kg, ip after 1 hr relative to control; type: functional; conditions: route intraperitoneal
Method in brief: (§1)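 Male C57Bl/6J mice (<6 months, 20–28 g) dosed i.p. at 30 mg/kg in 18:1:1 saline:ethanol:emulphor emulsion; brains taken 1 h later. One mouse in the initial screen, 3 per group in the follow-up. Brain homogenized in CHCl3:MeOH:Tris pH 8.0 with deuterated lipid standards; organic extract quantified by reverse-phase C18 LC-ESI-MS/MS against vehicle controls.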

Mus musculus [2] = test: Inhibition of FAAH in C57Bl/6J mouse brain assessed as increase of N-palmitoyl ethanolamine level at 30 mg/kg, ip after 1 hr relative to control; type: functional; conditions: route intraperitoneal; method in brief: as §1
Mus musculus [3] = test: Inhibition of FAAH in C57Bl/6J mouse brain assessed as increase of anandamide level at 50 mg/kg, po after 1 hr relative to control; type: functional
Method in brief: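 Male C57Bl/6J mice (<6 months, 20–28 g) given compound orally as a PEG300 solution at 10, 25 or 50 mg/kg, with 3 mice per group in the 50 mg/kg p.o. comparison; brains collected 1 h post-dose. Lipids extracted in CHCl3:MeOH:Tris pH 8.0 with deuterated internal standards, then measured by C18 LC-ESI-MS/MS relative to vehicle-treated mice.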

Mus musculus [4] = test: Inhibition of FAAH in C57Bl/6J mouse liver assessed as increase of 2-arachidonoylglycerol level at 30 mg/kg, ip after 1 hr relative to control; type: functional; conditions: route intraperitoneal
[5] = biological target: T1, Fatty-acid amide hydrolase 1 (Rattus norvegicus, UniProt P97612); test: Inhibition of rat recombinant FAAH expressed in Escherichia coli assessed as [14C]-labeled oleamide to oleic acid conversion
T1 sequence (P97612 whole entry): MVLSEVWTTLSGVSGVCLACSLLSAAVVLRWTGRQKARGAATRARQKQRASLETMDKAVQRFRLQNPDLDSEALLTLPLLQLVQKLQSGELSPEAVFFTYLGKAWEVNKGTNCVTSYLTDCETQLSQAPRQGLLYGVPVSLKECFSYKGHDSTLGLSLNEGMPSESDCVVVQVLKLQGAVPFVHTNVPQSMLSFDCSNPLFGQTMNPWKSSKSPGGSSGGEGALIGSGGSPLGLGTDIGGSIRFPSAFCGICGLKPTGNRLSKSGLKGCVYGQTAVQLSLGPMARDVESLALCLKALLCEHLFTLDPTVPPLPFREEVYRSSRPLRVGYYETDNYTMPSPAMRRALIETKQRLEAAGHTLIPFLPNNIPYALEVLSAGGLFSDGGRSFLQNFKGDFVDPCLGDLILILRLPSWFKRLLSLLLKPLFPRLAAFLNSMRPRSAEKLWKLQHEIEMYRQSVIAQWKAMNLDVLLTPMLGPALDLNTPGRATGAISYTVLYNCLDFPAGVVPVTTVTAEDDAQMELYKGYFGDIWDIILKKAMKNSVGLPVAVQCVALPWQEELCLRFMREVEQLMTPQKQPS

Mus musculus [6] = test: Inhibition of FAAH in C57Bl/6J mouse brain assessed as increase of 2-arachidonoylglycerol level at 50 mg/kg, po; type: functional, organism-based; parameters: dose 50 mg/kg; conditions: TDE = time-dependent effect
Method in brief: (§2)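 Male C57Bl/6J mice (<6 months, 20–28 g) given a single oral dose as a PEG300 solution. Brains were homogenized in CHCl3:MeOH:Tris pH 8.0 containing deuterated internal standards. The organic extract was analysed by reverse-phase C18 LC–ESI triple-quadrupole MS for anandamide, PEA, OEA and 2-AG. Dose series (10, 25, 50 mg/kg) was sampled at 1 h; the 50 mg/kg time course ran to 9 h. Three mice per group in the i.p./p.o. comparison.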

Mus musculus [7] = test: Inhibition of FAAH in C57Bl/6J mouse brain assessed as increase of N-palmitoyl ethanolamine level at 50 mg/kg, po; type: functional, organism-based; parameters: dose 50 mg/kg; conditions: TDE = time-dependent effect; method in brief: as §2
Mus musculus [8] = test: Toxicity in C57BL/6 mouse assessed as catalepsy at 50 mg/kg, po; type: organism-based; parameters: dose 50 mg/kg, route oral; conditions: in vivo
[9] = biological target: T2, Fatty-acid amide hydrolase 1 (Homo sapiens) (UniProt O00519); test: Competitive inhibition of full-length human FAAH expressed in COS-7 cells by Lineweaver-Burk analysis; type: cell-based
T2 sequence (whole entry): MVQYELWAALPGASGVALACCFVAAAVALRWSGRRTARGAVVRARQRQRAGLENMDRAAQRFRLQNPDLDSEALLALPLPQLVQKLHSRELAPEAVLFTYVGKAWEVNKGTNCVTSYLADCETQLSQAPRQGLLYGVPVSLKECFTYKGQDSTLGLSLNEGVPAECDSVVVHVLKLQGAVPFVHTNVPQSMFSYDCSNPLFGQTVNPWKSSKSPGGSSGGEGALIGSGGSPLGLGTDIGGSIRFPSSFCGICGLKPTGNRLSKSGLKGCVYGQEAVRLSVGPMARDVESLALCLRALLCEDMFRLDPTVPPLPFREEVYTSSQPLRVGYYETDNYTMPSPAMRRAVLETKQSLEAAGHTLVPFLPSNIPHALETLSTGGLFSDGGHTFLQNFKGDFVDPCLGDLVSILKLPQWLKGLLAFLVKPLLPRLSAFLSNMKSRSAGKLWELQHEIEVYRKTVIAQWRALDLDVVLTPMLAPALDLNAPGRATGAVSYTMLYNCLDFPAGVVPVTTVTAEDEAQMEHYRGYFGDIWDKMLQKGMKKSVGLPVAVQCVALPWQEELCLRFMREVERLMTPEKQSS
Method in brief: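 Solubilized membrane lysate of COS-7 cells transiently transfected with full-length human FAAH cDNA. Aliquots quenched in 0.1 N HCl at three times; oleamide/oleic acid extracted into EtOAc and separated by TLC. Initial rates (≤10–20% conversion) analysed by Lineweaver–Burk plot.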

How did the “fold change (FC)” value (Mus musculus [1]) turn out when `O=C(c1ncc(-c2ccccn2)o1)[C@H]1CCc2cc(Oc3ccccc3)ccc2C1` was run?
Its value is 0.8.

And the “fold change (FC)” value (Mus musculus [2])?
The value was 7.2.

What about the fold change (FC) (Mus musculus [3]) of the same compound?
Its fold change (FC) is 13.

What about the “fold change (FC)” value (Mus musculus [4]) of the same compound?
The value was 0.8.

What about the Ki [5] of the same compound?
Its Ki is 4.4 nM.

What about the Activity (Mus musculus [6]) of the same compound?
Its Activity is “tde”.

What about the Activity (Mus musculus [7]) of the same compound?
Its Activity is “tde”.

And the Activity (Mus musculus [8])?
Its Activity is “Non-toxic”.

What about the inhibition [9] of the same compound?
Its inhibition is “Active”.
